From ChEMBL document CHEMBL3808338, “Combined inhibition of the EGFR/AKT pathways by a novel conjugate of quinazoline with isothiocyanate” (Eur J Med Chem, 2016)
The source made the active and inactive calls. The rule behind the calls is not given here.

How the values were obtained:
[1] = system: A-431; test: Antiproliferative activity against human A431 cells assessed as cell growth inhibition after 72 hrs by MTT assay; type: functional, cell-based; conditions: A-431, 72 h
How it was run: (§1)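 A431 or HaCaT cells seeded at 1x10⁴ cells/well, incubated 24 h, then exposed to 0.03-30 µM for 72 h at 37°C, 5% CO₂. MTT (5 mg/ml in PBS) for 4 h after a PBS wash, formazan dissolved in isopropanol, read at 405 nm. Viability expressed as % of untreated cells; IC₅₀ taken from at least three independent dose-response curves.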

[2] = system: HaCaT; test: Antiproliferative activity against human HaCaT cells assessed as cell growth inhibition after 72 hrs by MTT assay; type: functional, cell-based; how it was run: as §1
[3] = target: T1, Epidermal growth factor receptor (Homo sapiens, UniProt P00533); test: Inhibition of EGFR-TK in human A431 cell lysate assessed as reduction in EGF stimulated kinase activity at 20 uM after 60 mins using biotinylated peptide substrate by ELISA; type: cell-free; conditions: A-431
T1 sequence (P00533 whole entry): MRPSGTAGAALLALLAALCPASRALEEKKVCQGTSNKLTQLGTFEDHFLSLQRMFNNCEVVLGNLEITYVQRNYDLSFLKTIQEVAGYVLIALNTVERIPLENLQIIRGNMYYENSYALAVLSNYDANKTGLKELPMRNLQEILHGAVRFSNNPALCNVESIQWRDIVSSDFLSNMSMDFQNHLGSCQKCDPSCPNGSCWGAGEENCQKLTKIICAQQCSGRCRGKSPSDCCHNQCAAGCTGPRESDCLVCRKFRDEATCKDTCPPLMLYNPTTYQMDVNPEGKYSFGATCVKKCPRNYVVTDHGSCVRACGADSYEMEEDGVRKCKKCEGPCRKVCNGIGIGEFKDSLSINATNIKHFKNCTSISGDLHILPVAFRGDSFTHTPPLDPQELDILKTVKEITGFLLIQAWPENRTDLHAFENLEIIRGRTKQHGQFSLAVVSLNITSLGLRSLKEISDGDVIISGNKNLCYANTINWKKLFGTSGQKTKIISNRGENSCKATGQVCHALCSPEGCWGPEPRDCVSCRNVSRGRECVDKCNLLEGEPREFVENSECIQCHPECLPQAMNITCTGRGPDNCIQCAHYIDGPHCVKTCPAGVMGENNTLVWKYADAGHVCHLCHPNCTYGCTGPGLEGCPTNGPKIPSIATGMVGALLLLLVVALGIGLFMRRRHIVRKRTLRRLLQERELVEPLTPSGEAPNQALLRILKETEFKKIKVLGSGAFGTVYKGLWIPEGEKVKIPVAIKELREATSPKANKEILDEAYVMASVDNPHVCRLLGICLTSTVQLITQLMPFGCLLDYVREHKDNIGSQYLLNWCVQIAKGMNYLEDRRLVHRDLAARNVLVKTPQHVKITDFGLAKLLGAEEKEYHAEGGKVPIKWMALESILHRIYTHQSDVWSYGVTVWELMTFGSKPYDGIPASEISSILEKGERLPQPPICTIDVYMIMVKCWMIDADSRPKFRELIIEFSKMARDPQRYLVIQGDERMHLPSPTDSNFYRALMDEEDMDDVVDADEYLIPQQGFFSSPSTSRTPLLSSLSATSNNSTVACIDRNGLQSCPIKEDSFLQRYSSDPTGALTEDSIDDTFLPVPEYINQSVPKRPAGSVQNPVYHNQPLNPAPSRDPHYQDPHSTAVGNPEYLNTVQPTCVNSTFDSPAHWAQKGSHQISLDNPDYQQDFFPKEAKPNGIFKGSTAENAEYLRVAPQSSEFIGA
How it was run: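 A431 cells seeded at 4x10⁶ per 100-mm dish and stimulated with EGF (100 nM) for 60 min with or without compound. Tyrosine kinase activity in lysates measured by direct colorimetric ELISA using a biotinylated peptide substrate and an anti-phosphotyrosine-HRP antibody.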

[4] = Antiproliferative activity against human HGF assessed as cell growth inhibition at 30 uM after 72 hrs by MTT assay; conditions: HGF cells, read-out: GI
How it was run: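 Gingival fibroblasts were grown from healthy-donor biopsies of permanent molars in DMEM/F12 with 10% FCS, then seeded at 1x10⁴ cells/well. After 24 h, cells were treated for 72 h at 37°C, 5% CO₂. Read-out was MTT with isopropanol solubilization at 405 nm, expressed as % of untreated cells.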

[5] = Chemical stability of the compound in phosphate buffer assessed as degradation at 2 uM at pH 7.2 after 0.5 to 24 hrs by HPLC analysis; type: physicochemical; conditions: pH 7.2, 2 µM
How it was run: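 Test solutions (2 µM) made from a 1 mg/mL DMSO stock diluted into pH 7.2 phosphate buffer and held at 37°C. Aliquots analysed by HPLC with diode-array detection on a phenyl-hexyl column at 0, 0.5, 2, 4 and 24 h.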

[6] = target: T1, Epidermal growth factor receptor; test: Inhibition of EGFR-TK in human A431 cell lysate assessed as reduction in EGF stimulated kinase activity after 60 mins using biotinylated peptide substrate by ELISA; type: cell-based, A-431
[7] = system: A-431; test: Effect on total Akt levels in human A431 cells after 2 hrs by ELISA analysis; type: cell-based; conditions: a-431, 2 h
[8] = system: A-431; test: Induction of apoptosis in human A431 cells assessed as DNA fragmentation at 2 uM after 24 hrs by ELISA analysis; type: functional
How it was run: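 A431 cells seeded at 5x10³ cells/well, then exposed to compound for 24 h at 37°C, 5% CO₂. Nucleosomal DNA fragmentation in lysate supernatants quantified by sandwich ELISA with anti-histone-biotin and anti-DNA-peroxidase antibodies and ABTS substrate (20 min), read at 405 nm. Expressed as fold increase, treated over untreated absorbance.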

[9] = target: T1, Epidermal growth factor receptor; conditions: A-431, 10 uM
[10] = target: T1, Epidermal growth factor receptor; conditions: A-431, 2 uM

Row | IC50 [1] | inhibition [3] | Structure (SMILES) | IC50 [2] | inhibition at 72 h, 30 µM [4] | Activity [8] | further results
1 | 16.1 µM | < 50% | O=C(CCCCCCN=C=S)Nc1ccc2ncnc(Nc3cccc(Br)c3)c2c1 | 17.3 µM |  |  | 
2 | 14.4 µM | < 50% | O=C(CCCCCN=C=S)Nc1ccc2ncnc(Nc3cccc(Br)c3)c2c1 | 16.5 µM | < 50% |  | Stability [5]: Stable
3 | 2.04 µM |  | S=C=Nc1ccc2ncnc(Nc3cccc(Br)c3)c2c1 | 2.62 µM | < 50% | 40% | IC50 [6]: 0.88 µM; Stability [5]: Stable; Activity [7]: Non-toxic; inhibition [9]: 89%; inhibition [10]: Active
4 | 17.1 µM | < 50% | O=C(CCCN=C=S)Nc1ccc2ncnc(Nc3cccc(Br)c3)c2c1 | 16.3 µM | < 50% |  | 
5 | 16.3 µM | < 50% | O=C(CCCCN=C=S)Nc1ccc2ncnc(Nc3cccc(Br)c3)c2c1 | 18.2 µM |  |  | 
6 | 17.1 µM | < 50% | O=C(CCN=C=S)Nc1ccc2ncnc(Nc3cccc(Br)c3)c2c1 | 18.9 µM |  |  | 
7 |  |  | C=CC(=O)Nc1ccc2ncnc(Nc3cccc(Br)c3)c2c1 |  |  | 48% | 
8 |  |  | CC[C@@]1(O)C(=O)OCc2c1cc1n(c2=O)Cc2cc3ccccc3nc2-1 [CAMPTOTHECIN] |  |  | 65% | 

Row | Structure (SMILES) | IC50 [1] | inhibition [3] | IC50 [2] | inhibition at 72 h, 30 µM [4] | Activity [8] | further results
9 | Nc1ccc2ncnc(Nc3cccc(Br)c3)c2c1 | 11.1 µM |  | 14.3 µM | < 50% |  | 
10 | C[S+]([O-])CCCCN=C=S (centres undefined) [SULFORAPHANE] | 15.8 µM |  |  |  |  | IC50 [6]: 9 µM
